Measurements: publication PMC6706283 (Bioorganic & medicinal chemistry, 2019)
“Also recorded” adds a separate entry of the source. Where two headings read alike, the source gives them in different places.

Tests used:
[1] = human liver microsome stability; assay type: in vitro ADME; conditions: 1 h
PAR2 = biological target: T1, PAR2 (Homo sapiens, UniProt P55085); assay: PAR2; assay type: cell-based; conditions: parmodulins 10 μM, vorapaxar 0.316 μM; SLIGKV-NH2 3.16 μM
T1 sequence (P55085 26-397): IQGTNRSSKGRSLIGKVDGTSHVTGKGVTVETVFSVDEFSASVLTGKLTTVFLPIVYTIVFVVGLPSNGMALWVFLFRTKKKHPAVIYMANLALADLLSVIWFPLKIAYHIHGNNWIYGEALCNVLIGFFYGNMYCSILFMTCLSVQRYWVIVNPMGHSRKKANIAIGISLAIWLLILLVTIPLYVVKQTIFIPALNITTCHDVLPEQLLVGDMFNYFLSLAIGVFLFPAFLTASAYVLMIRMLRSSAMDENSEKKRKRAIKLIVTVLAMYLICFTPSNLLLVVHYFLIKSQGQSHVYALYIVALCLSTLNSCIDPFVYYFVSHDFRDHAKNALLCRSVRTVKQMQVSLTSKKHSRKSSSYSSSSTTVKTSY
In short: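 Intracellular Ca2+ mobilization assay in EA.hy926 endothelial cells. Cells were pretreated with test compound (10 µM) or reference antagonist (0.316 µM), then stimulated with PAR2 agonist SLIGKV-NH2 (3.16 µM). A parallel run stimulated with PAR1 agonist TFLLRN-NH2 at 3.16 µM.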

[2] = after 5 h; cited from earlier work
[3] = biological target: SERT (serotonin transporter) (Homo sapiens, UniProt P31645); assay: PDSP radioligand binding, SERT; conditions: read-out: mean % inhibition of binding, SERT
human washed platelets = assay: human platelet aggregation assay; assay type: cell-based; conditions: parmodulin 10 μM, SFLLRN-NH2 1.5 μM
In short: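 Washed human platelets were incubated with test compound (10 µM), then stimulated with PAR1/2 agonist SFLLRN-NH2 (1.5 µM). Aggregation traces were recorded against DMSO vehicle control traces.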

tissue factor (TF) mRNA = assay: qPCR assay of TNF-α induced tissue factor expression in HUVEC; assay type: cell-based, human; conditions: 10 μM, TNF-α 25 ng/mL added at 1 h, mRNA at 4 h
In short: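 HUVEC were treated with test compound (10 µM) at t = 0 and TNF-α (25 ng/mL) at t = 1 h. Tissue factor mRNA was quantified by qPCR at t = 4 h, n = 3. Analysis by one-way ANOVA with Bonferroni multiple-comparisons test.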

PAR1 [4] = biological target: T2, PAR1 (Homo sapiens, UniProt P25116); assay: intracellular calcium mobilization; assay type: cell-based; conditions: for activity in the iCa2+ assay (in words): EA.hy926 cells, TFLLRN-NH2
T2 sequence (P25116 22-425): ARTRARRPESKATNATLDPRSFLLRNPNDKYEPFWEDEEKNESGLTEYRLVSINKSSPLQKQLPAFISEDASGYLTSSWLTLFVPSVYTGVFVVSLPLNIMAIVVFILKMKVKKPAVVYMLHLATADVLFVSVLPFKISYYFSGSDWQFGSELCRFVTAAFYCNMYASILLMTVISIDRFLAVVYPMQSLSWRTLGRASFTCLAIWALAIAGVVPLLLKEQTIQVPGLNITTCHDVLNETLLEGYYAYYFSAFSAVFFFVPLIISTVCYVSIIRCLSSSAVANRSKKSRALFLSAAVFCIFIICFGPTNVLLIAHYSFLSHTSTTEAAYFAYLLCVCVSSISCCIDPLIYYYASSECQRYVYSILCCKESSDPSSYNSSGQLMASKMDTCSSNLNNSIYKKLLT
In short: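 Adherent EA.hy926 endothelial cells in 96-well plates; intracellular Ca2+ mobilization triggered by PAR1 tethered-ligand peptide TFLLRN-NH2 (5 µM). Single-point screen: test compound at 10 µM, % inhibition from n = 4 wells unless noted, with SEM. IC50: 3 wells per concentration, curves fitted by 4-variable non-linear regression. Summary IC50 is the average of independent assays. Selectivity run used agonist at 3.16 µM.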

PAR1 [5] = biological target: T2, PAR1; assay type: cell-based; conditions: increasing concentrations of antagonist
In short: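 EA.hy926 endothelial cells; Ca2+ mobilization concentration-response curves for PAR1 agonist TFLLRN-NH2 were recorded at several increasing concentrations of test compound. Agonist efficacy was compared across antagonist levels.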

[6] = biological target: 5HT-5A (5-hydroxytryptamine receptor) (Homo sapiens, UniProt P47898); assay: PDSP radioligand binding, 5HT-5A; conditions: read-out: mean % inhibition of binding, 5HT-5A
hepG2 cells = assay: cytotoxicity in hepG2 cells; assay type: cell-based; conditions: human hepG2 cells
[7] = cited from earlier work
platelets = conditions: cited from earlier work
PAR1 [8] = biological target: T2, PAR1; conditions: cited from earlier work

SERT (serotonin transporter), sequence (P31645 whole entry, species assumed): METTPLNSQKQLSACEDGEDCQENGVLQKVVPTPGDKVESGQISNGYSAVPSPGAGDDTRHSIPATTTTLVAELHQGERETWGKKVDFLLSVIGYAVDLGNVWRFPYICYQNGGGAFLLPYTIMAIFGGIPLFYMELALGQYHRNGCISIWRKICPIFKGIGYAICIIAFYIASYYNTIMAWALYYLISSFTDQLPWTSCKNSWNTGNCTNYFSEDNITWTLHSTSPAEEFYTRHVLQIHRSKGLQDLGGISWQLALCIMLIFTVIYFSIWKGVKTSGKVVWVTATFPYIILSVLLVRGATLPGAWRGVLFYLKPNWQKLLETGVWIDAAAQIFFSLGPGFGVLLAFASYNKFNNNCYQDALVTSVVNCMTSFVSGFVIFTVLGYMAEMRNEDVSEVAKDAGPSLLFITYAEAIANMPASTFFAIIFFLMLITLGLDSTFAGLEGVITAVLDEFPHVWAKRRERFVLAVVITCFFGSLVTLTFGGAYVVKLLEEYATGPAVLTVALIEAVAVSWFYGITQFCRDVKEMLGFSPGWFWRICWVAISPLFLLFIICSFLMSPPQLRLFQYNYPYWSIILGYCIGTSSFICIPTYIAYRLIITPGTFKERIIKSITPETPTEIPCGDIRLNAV
5HT-5A (5-hydroxytryptamine receptor), sequence (P47898 whole entry, species assumed): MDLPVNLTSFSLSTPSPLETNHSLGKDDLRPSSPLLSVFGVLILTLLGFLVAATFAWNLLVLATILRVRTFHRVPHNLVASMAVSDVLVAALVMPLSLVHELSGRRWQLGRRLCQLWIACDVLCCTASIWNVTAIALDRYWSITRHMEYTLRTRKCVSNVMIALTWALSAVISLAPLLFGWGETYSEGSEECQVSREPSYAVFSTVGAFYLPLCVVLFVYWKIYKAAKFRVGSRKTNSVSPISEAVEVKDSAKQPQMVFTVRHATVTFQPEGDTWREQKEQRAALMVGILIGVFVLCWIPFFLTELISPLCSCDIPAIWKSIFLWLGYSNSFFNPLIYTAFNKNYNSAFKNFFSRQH

For `CCCC(=O)Nc1cccc(NC(=O)c2ccccc2Br)c1` [ML161], the Microsomal stability [1] is given as 99% (1 h, human), the “PAR2 activity?” value (PAR2) is given as “None observed” and the “stability in mouse plasma, % remaining” value [2] is given as 2%. The inhibition at 10 µM [3] was -44%, the “inhibition of platelet aggregation” value (human washed platelets) was “Complete inhibition” and the “effect on TNF-α induced TF expression (mRNA)” value (tissue factor (TF) mRNA) was “blocked the ~3-fold increase in TF expression”.
With `O=C(Nc1cccc(NC(=O)c2ccccc2Br)c1)c1cnco1` [NRD-21, N-[3-(2-bromobenzamido)phenyl]-1,3-oxazole-5-carboxamide] the “activity in the iCa2+ assay (in words)” value (PAR1 [4]; listed as 38) was “very good inhibition; also recorded: much better efficacy than 39”, the “effect on the efficacy of the PAR1 agonist TFLLRN-NH2” value (PAR1 [5]) was “reduction in efficacy” and the “PAR2 activity?” value (PAR2) was “None observed”. The inhibition at 10 µM [6] was -31%, the inhibition at 10 µM [3] was -44% and the “inhibition of platelet aggregation” value (human washed platelets) was “Complete inhibition”. The “Cytotoxicity (CC50)” value (hepG2 cells) was “no measurable toxicity” and the “effect on TNF-α induced TF expression (mRNA)” value (tissue factor (TF) mRNA) was “below baseline levels”.
In the case of `CC(C)CC(=O)Nc1cccc(NC(=O)c2ccccc2Br)c1` [compound 2], the “solubility in water with 1% DMSO” value [7] is listed as 9 µM, the “inhibition in the platelet P-selectin assay (in words)” value (platelets) is listed as “equipotent to ML161” and the “stability in mouse plasma, % remaining” value [2] is listed as 65%. The “activity in the endothelial iCa2+ assay (in words)” value (PAR1 [8]; EA.hy926 cells) was “mediocre inhibition”.
In the case of `O=C(Nc1cccc(NC(=O)C2CCCC2)c1)c1ccccc1Br` [compound 3], the “activity in the iCa2+ assay (in words)” value (PAR1 [4]) is reported as “moderate inhibition”.
For `CCCCNc1cccc(NC(=O)c2ccccc2Br)c1` [compound 5], the “activity in the iCa2+ assay (in words)” value (PAR1 [8]; as previously reported) is given as “very good activity”.
For `CCC(C)C(=O)Nc1cccc(NC(=O)c2ccccc2Br)c1` (centres unmarked) [compound 7], the “activity in the iCa2+ assay (in words)” value (PAR1 [4]) was “weak efficacy”.
In the case of `CCC(=O)Nc1cccc(NC(=O)c2ccccc2Br)c1` [compound 8], the “activity in the iCa2+ assay (in words)” value (PAR1 [4]) is reported as “decreased activity”.
In the case of `CCCCC(=O)Nc1cccc(NC(=O)c2ccccc2Br)c1` [compound 10], the “activity in the iCa2+ assay (in words)” value (PAR1 [4]) is reported as “decreased efficacy and/or potency”.
In the case of `C#CCCC(=O)Nc1cccc(NC(=O)c2ccccc2Br)c1` [compound 11], the “activity in the iCa2+ assay (in words)” value (PAR1 [4]) is reported as “decreased efficacy and/or potency”.
For `CCCCOc1cccc(NC(=O)c2ccccc2Br)c1` [compound 24], the “activity in the iCa2+ assay (in words)” value (PAR1 [4]) was “moderate activity”.
For `CN(C)CC(=O)Nc1cccc(NC(=O)c2ccccc2Br)c1` [compound 25], the “activity in the iCa2+ assay (in words)” value (PAR1 [4]) was “complete loss of activity”.
In the case of `CCCN(CCC)c1cccc(NC(=O)c2ccccc2Br)c1` [compound 26], the “activity in the iCa2+ assay (in words)” value (PAR1 [4]) is reported as “weak activity”.
For `COCCNc1cccc(NC(=O)c2ccccc2Br)c1` [compound 27], the “activity in the iCa2+ assay (in words)” value (PAR1 [4]) was “weak activity”.
For `CCCNCc1cccc(NC(=O)c2ccccc2Br)c1` [compound 28], the “activity in the iCa2+ assay (in words)” value (PAR1 [4]) was “steep drop in efficacy”.
In the case of `O=C(Nc1cccc(NC2CCCC2)c1)c1ccccc1Br` [compound 29], the “activity in the iCa2+ assay (in words)” value (PAR1 [4]) is reported as “evidence of activation”.
In the case of `O=C(Nc1cccc(N2CCCC2)c1)c1ccccc1Br` [compound 30], the “activity in the iCa2+ assay (in words)” value (PAR1 [4]) is reported as “evidence of activation”.
With `O=C(Nc1cccc(NC(=O)C2CCCO2)c1)c1ccccc1Br` (centres unmarked) [compound 36] the “activity in the iCa2+ assay (in words)” value (PAR1 [4]) was “only modest inhibition”.
In the case of `O=C(Nc1cccc(NC(=O)C2CCOC2)c1)c1ccccc1Br` (centres unmarked) [compound 37], the “activity in the iCa2+ assay (in words)” value (PAR1 [4]) is reported as “only modest inhibition”.
For `O=C(Nc1cccc(NC(=O)c2ccccc2Br)c1)c1cocn1` [compound 39], the “activity in the iCa2+ assay (in words)” value (PAR1 [4]) was “very good inhibition” and the “inhibition of PAR1” value (PAR1 [4]; selectivity study: parmodulin 10 μM, TFLLRN-NH2 3.16 μM) was “less than 75%”.
